Experimental data reported in ChEMBL document CHEMBL1129275, “Synthesis and in vitro and in vivo characteristics of an iodinated analogue of the beta-adrenoceptor antagonist carazolol” (J Med Chem, 1996).

Experiments:
Conditions in all cases: in vivo
Oryctolagus cuniculus [1] = assay: Biodistribution pattern of [123I]- ligand was evaluated in lung of anesthetized rabbit after Intravenous injection of 50 uCi after 2 hr; format: ADME, organism-based
Procedure, shortened: (§1)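 Male New Zealand white rabbits, 2.5–3.5 kg, anesthetized with 5 mg/kg xylazine plus 30 mg/kg ketamine im. Each received 50 uCi radioligand (specific activity > 5000 Ci/mmol) iv via ear vein. Animals were killed with 200 mg/kg pentobarbital im at the set time. Blood was drawn by intracardiac puncture and organs weighed. Gamma counting was decay-corrected, expressed as %ID x kg body weight/g tissue, mean ± SEM, n = 3/time point.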

Oryctolagus cuniculus [2] = assay: Cerebral biodistribution pattern of [123I]- ligand was evaluated in striatum of anesthetized rabbit after Intravenous injection of 50 uCi after 2 hr; format: ADME, organism-based
Procedure, shortened: (§2)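 Male New Zealand white rabbits (2.5–3.5 kg), anesthetized with xylazine 5 mg/kg plus ketamine 30 mg/kg im, given 50 µCi radioligand (specific activity >5000 Ci/mmol) iv via ear vein. Euthanized at set times by pentobarbital 200 mg/kg im, n = 3/time point. Organs removed and weighed, gamma-counted, decay/weight corrected; expressed as % ID x kg body weight/g tissue, mean ± SEM.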

Oryctolagus cuniculus [3] = assay: Biodistribution pattern of [123I]- ligand was evaluated in muscle of anesthetized rabbit after Intravenous injection of 50 uCi after 2 hr; format: ADME, organism-based, Muscle tissue; procedure, shortened: as §1
Oryctolagus cuniculus [4] = assay: […] biodistribution pattern of [123I]- ligand was evaluated in kidney of anesthetized rabbit after Intravenous injection of 50 uCi after 2 hr; format: ADME, organism-based; procedure, shortened: as §2
Oryctolagus cuniculus [5] = assay: Biodistribution pattern of [123I]- ligand was evaluated in right atrial muscle of anesthetized rabbit after Intravenous injection of 50 uCi after 2 hr; format: ADME, organism-based, Muscle tissue; procedure, shortened: as §2
Oryctolagus cuniculus [6] = assay: Biodistribution pattern of [123I]- ligand was evaluated in blood of anesthetized rabbit after Intravenous injection of 50 uCi after 2 hr; format: ADME, organism-based; procedure, shortened: as §1
Oryctolagus cuniculus [7] = assay: Biodistribution pattern of [123I]- ligand was evaluated in left ventricular muscle of anesthetized rabbit after Intravenous injection of 50 uCi after 2 hr; format: ADME, organism-based, Muscle tissue; procedure, shortened: as §1
Oryctolagus cuniculus [8] = assay: Biodistribution pattern of [123I]- ligand was evaluated in liver of anesthetized rabbit after Intravenous injection of 50 uCi after 2 hr; format: ADME, organism-based; procedure, shortened: as §1
Oryctolagus cuniculus [9] = assay: Cerebral biodistribution pattern of [123I]- ligand was evaluated in thalamus of anesthetized rabbit after Intravenous injection of 50 uCi after 2 hr; format: ADME, organism-based; procedure, shortened: as §2
Oryctolagus cuniculus [10] = assay: Biodistribution pattern of [123I]- ligand was evaluated in spleen of anesthetized rabbit after Intravenous injection of 50 uCi after 2 hr; format: ADME, organism-based; procedure, shortened: as §2
Oryctolagus cuniculus [11] = assay: Biodistribution pattern of [123I]- ligand was evaluated in left atrial muscle of anesthetized rabbit after Intravenous injection of 50 uCi after 2 hr; format: ADME, organism-based, Muscle tissue; procedure, shortened: as §1
Oryctolagus cuniculus [12] = assay: Biodistribution pattern of [123I]- ligand was evaluated in intestine of anesthetized rabbit after Intravenous injection of 50 uCi after 2 hr; format: ADME, organism-based; procedure, shortened: as §1
Oryctolagus cuniculus [13] = assay: Cerebral biodistribution pattern of [123I]- ligand was evaluated in hypothalamus of anesthetized rabbit after Intravenous injection of 50 uCi after 2 hr; format: ADME, organism-based; procedure, shortened: as §2
Oryctolagus cuniculus [14] = assay: Cerebral biodistribution pattern of [123I]- ligand was evaluated in cerebellum of anesthetized rabbit after Intravenous injection of 50 uCi after 2 hr; format: ADME, organism-based; procedure, shortened: as §2
Oryctolagus cuniculus [15] = assay: Biodistribution pattern of [123I]- ligand was evaluated in right ventricular muscle of anesthetized rabbit after Intravenous injection of 50 uCi after 2 hr; format: ADME, organism-based, Muscle tissue; procedure, shortened: as §2
Oryctolagus cuniculus [16] = assay: Cerebral biodistribution pattern of [123I]- ligand was evaluated in frontal cortex of anesthetized rabbit after Intravenous injection of 50 uCi after 2 hr; format: ADME, organism-based; procedure, shortened: as §2
Oryctolagus cuniculus [17] = assay: Biodistribution pattern of [123I]- ligand was evaluated in fat of anesthetized rabbit after Intravenous injection of 50 uCi after 2 hr; format: ADME, organism-based, Adipose tissue; procedure, shortened: as §1
Oryctolagus cuniculus [18] = assay: Cerebral biodistribution pattern of [123I]- ligand was evaluated in pituitary gland of anesthetized rabbit after Intravenous injection of 50 uCi after 2 hr; format: ADME, organism-based; procedure, shortened: as §2

ID x kg of body weight/g of tissue (Oryctolagus cuniculus [1]) | ID x kg of body weight/g of tissue (Oryctolagus cuniculus [2]) | ID x kg of body weight/g of tissue (Oryctolagus cuniculus [3]) | ID x kg of body weight/g of tissue (Oryctolagus cuniculus [4]) | ID x kg of body weight/g of tissue (Oryctolagus cuniculus [5]) | ID x kg of body weight/g of tissue (Oryctolagus cuniculus [6]) | ID x kg of body weight/g of tissue (Oryctolagus cuniculus [7]) | ID x kg of body weight/g of tissue (Oryctolagus cuniculus [8]) | ID x kg of body weight/g of tissue (Oryctolagus cuniculus [9]) | ID x kg of body weight/g of tissue (Oryctolagus cuniculus [10]) | ID x kg of body weight/g of tissue (Oryctolagus cuniculus [11]) | ID x kg of body weight/g of tissue (Oryctolagus cuniculus [12]) | ID x kg of body weight/g of tissue (Oryctolagus cuniculus [13]) | ID x kg of body weight/g of tissue (Oryctolagus cuniculus [14]) | ID x kg of body weight/g of tissue (Oryctolagus cuniculus [15]) | ID x kg of body weight/g of tissue (Oryctolagus cuniculus [16]) | ID x kg of body weight/g of tissue (Oryctolagus cuniculus [17]) | ID x kg of body weight/g of tissue (Oryctolagus cuniculus [18]) | SMILES
< 0.8% | 0.08% | < 0.03% | 0.09% | < 0.05% | 0.01% | < 0.08% | 0.1% | 0.06% | 0.12% | < 0.05% | 0.46% | 0.06% | 0.17% | < 0.08% | 0.1% | 0.04% | 0.07% | CC(C)(C)NCC(O)COc1cccc2[nH]c(=O)[nH]c12 (stereo not given) [CGP-12177]
 | < 0.04% | < 0.03% | 0.1% | < 0.07% | 0.01% | < 0.09% | 0.1% | 0.04% | 0.1% | < 0.07% | 0.29% | 0.04% | < 0.04% | < 0.09% | < 0.05% | 0.04% | 0.06% | CC(C)NCC(O)COc1cccc2ccccc12 (stereo not given) [PROPRANOLOL]
